TRPC4 PAM = allosteric potentiators of mouse TRPC4 channel | HEK293 TRPC4beta/mu-opioid, DAMGO EC20, Fluo-4 Ca2+ flux; hits give high values | B-score at 10 µM | actives 0.42% (n = 310,000) | AID 2227;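 active = B-score of calcium response area above 5 SD of library B-scores, with initial fluorescence ratio within 5 SD of library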;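 also: B-score of integrated fluorescence ratio over time as area under calcium response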
Target sequence (Q9QUQ5 whole entry, looked up): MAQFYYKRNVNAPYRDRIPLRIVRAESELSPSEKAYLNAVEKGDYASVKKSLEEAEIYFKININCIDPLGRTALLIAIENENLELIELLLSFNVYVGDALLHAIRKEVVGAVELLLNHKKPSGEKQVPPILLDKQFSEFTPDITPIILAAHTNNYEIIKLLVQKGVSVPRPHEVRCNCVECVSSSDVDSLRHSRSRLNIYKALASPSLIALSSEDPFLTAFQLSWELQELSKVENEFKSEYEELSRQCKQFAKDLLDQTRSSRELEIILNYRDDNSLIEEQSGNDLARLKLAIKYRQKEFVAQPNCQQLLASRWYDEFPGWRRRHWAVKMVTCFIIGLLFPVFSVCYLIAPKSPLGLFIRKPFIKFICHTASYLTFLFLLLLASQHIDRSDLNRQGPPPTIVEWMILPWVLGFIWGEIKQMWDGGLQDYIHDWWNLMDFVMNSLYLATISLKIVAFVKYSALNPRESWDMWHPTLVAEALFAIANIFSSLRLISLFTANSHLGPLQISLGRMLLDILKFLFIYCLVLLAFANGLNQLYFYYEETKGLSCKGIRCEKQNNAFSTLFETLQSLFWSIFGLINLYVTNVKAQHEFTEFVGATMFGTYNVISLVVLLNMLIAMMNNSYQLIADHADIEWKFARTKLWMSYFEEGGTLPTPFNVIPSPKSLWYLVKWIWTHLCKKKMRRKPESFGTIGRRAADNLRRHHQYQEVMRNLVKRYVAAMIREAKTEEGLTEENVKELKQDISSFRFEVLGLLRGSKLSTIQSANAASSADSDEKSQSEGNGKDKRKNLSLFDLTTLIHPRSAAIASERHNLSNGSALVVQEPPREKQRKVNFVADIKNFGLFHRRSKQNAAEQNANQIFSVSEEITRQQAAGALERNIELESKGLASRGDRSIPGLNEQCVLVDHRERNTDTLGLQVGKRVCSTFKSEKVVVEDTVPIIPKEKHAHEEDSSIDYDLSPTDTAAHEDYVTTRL
TRPC4 block = blocks the mouse TRPC4 cation channel; Q9QUQ5; AID 2247; actives 0.39% (n = 300,000); B-score at 10 µM; HEK293 TRPC4beta/mu-opioid, DAMGO-evoked Fluo4 calcium flux; hits give low values;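 active = B-score over 3 SD under the library average, no early fluorescence shift, positive overall ratio signal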
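Material: HEK293 cells with stable TRPC4beta plus mu-opioid receptor expression / Probe or stimulus: DAMGO in two steps, submaximal then maximal / Compound: single concentration per test compound / Technique: kinetic Fluo4 fluorescence imaging of calcium influx / Read-out: per-well B score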
TRPC6 act = activates the mouse TRPC6 cation channel | actives 0.13% (n = 310,000) | AID 2550 | B-score at 10 µM | HEK293-TRPC6 membrane potential dye fluorescence; hits give high values | Q61143;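 active = B-score of the integrated fluorescence ratio above library mean plus 3 SD, and starting fluorescence ratio within library mean plus 5 SD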;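 also: higher score means more depolarization so channel activation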
TRPC4 act = activators of mouse TRPC4 channel | Q9QUQ5 | HEK293 TRPC4beta/mu-opioid, Fluo4 calcium fluorescence; hits give high values | B-score at 10 µM | actives 0.49% (n = 310,000);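 active = B-score above 5 SD of library B-scores, and initial fluorescence ratio not above library mean plus 5 SD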;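 also: positive B-score marks a calcium rise read as TRPC4 activation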
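Material: TRPC4beta and mu-opioid receptor HEK293 stable cells | Incubation: 45 min room-temperature Fluo4 loading, 110 s read | Detection: Kinetic Fluo4 calcium fluorescence | Measure: Integrated baseline-normalised fluorescence ratio, converted to per-well B score | Benchmarks: Low control buffer alone, high control maximal DAMGO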
TRPC6 inhibitor = blocks the mouse TRPC6 cation channel; Q61143; HEK293-TRPC6, membrane potential dye, ACh-evoked depolarization; hits give low values; B-score at 10 µM; actives 1.1% (n = 310,000); AID 2553;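 active = B-score under library mean minus 3 SD, initial fluorescence not abnormally high, positive integrated signal ratio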;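 also: B-score derived from integrated fluorescence ratio over the kinetic read; more negative B-score means stronger inhibition of depolarization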
The depositor's hits bear a star; ! = a repeat was not active. Most compounds without a hit are left out; they make up all but 2.3% or so of the library.

Results for C=CCN(c1ccccc1)S(=O)(=O)c1cccc(C(=O)N2CCCC2)c1 ?
TRPC4 PAM: inactive; TRPC4 block: inactive; TRPC6 act: inactive; TRPC4 act: inactive; TRPC6 inhibitor: inactive

Results for Cc1ncsc1CCOC(=O)c1cccc([N+](=O)[O-])c1 ?
TRPC4 PAM: inactive; TRPC4 block: -6*!; TRPC6 act: inactive; TRPC4 act: inactive; TRPC6 inhibitor: inactive

What do the screens show for `Cc1cccc(C)c1NC(=O)C(NC(=O)CN1C(=O)c2ccccc2C1=O)c1ccccc1` (centres undefined)?
TRPC4 PAM: inactive; TRPC4 block: inactive; TRPC6 act: inactive; TRPC4 act: inactive; TRPC6 inhibitor: inactive

Results for Cn1c(N2CCCCC2)nc2c1c(=O)n(Cc1cccc(Br)c1)c(=O)n2C ?
TRPC4 PAM: inactive; TRPC4 block: inactive; TRPC6 act: inactive; TRPC4 act: inactive; TRPC6 inhibitor: inactive

Results for COc1ccc(CCN(C)CCCN2CC(c3ccccc3)CC2=O)cc1OC (centres undefined) ?
TRPC4 PAM: inactive; TRPC4 block: inactive; TRPC6 act: inactive; TRPC4 act: inactive; TRPC6 inhibitor: inactive

What do the screens show for `CNCCCCOc1ccccc1-c1ccccc1`?
TRPC4 PAM: inactive; TRPC4 block: inactive; TRPC6 act: inactive; TRPC4 act: 52*; TRPC6 inhibitor: inactive

How did CCCN(CCC)CCCNC(=O)c1ccc2c(Cl)c3c(nc2c1)CCC3 do in these assays?
TRPC4 PAM: inactive; TRPC4 block: inactive; TRPC6 act: inactive; TRPC4 act: 124*; TRPC6 inhibitor: inactive

How did CS(=O)(=O)c1ccc(NC(=O)C2CC(=O)N(c3ccc4c(c3)OCCO4)C2)cc1 (centres undefined) do in these assays?
TRPC4 PAM: inactive; TRPC4 block: inactive; TRPC6 act: inactive; TRPC4 act: inactive; TRPC6 inhibitor: inactive

What do the screens show for `CCCCc1nnc(NC(=O)c2oc3ccccc3c2C)s1`?
TRPC4 PAM: inactive; TRPC4 block: inactive; TRPC6 act: inactive; TRPC4 act: inactive; TRPC6 inhibitor: inactive

What do the screens show for `Cc1ccc(-c2c(C#N)c(N)n(-c3ccccc3)c(=O)c2C#N)cc1`?
TRPC4 PAM: inactive; TRPC4 block: inactive; TRPC6 act: inactive; TRPC4 act: inactive; TRPC6 inhibitor: inactive

What do the screens show for `CCn1c(N2CCN(C(=S)NC)CC2)nc2ccccc21`?
TRPC4 PAM: inactive; TRPC4 block: inactive; TRPC6 act: inactive; TRPC4 act: 68*; TRPC6 inhibitor: inactive

What do the screens show for `Cc1sc2ncnc(NCC(C)(C)N3CCOCC3)c2c1C`?
TRPC4 PAM: inactive; TRPC4 block: inactive; TRPC6 act: inactive; TRPC4 act: 162*; TRPC6 inhibitor: inactive

Results for COCCNC(=O)/C(C#N)=C/c1cc(C(C)C)c(OC)cc1C ?
TRPC4 PAM: 17*; TRPC4 block: inactive; TRPC6 act: inactive; TRPC4 act: inactive; TRPC6 inhibitor: inactive

How did Cc1ccc2oc(C(=O)N(C)Cc3ccc(C)o3)c(C)c2c1 do in these assays?
TRPC4 PAM: inactive; TRPC4 block: -6*; TRPC6 act: inactive; TRPC4 act: inactive; TRPC6 inhibitor: inactive

What do the screens show for `O=C(Nc1ccccc1N1CCN(C(=O)c2ccccc2)CC1)c1ccc(Cl)cc1`?
TRPC4 PAM: inactive; TRPC4 block: inactive; TRPC6 act: inactive; TRPC4 act: inactive; TRPC6 inhibitor: inactive

Results for CCN(c1nc(N)c(C(=O)N=C(N)N)nc1Cl)C(C)C ?
TRPC4 PAM: inactive; TRPC4 block: inactive; TRPC6 act: inactive; TRPC4 act: 100*; TRPC6 inhibitor: inactive

What do the screens show for `CCOC(=O)c1c(CSc2ccsc2)n(C)c2cc(Br)c(O)c(CN(C)C)c12`?
TRPC4 PAM: inactive; TRPC4 block: inactive; TRPC6 act: inactive; TRPC4 act: inactive; TRPC6 inhibitor: inactive

Results for COc1cccc(OCC(=O)NC2CCCCC2)c1 ?
TRPC4 PAM: 31*; TRPC4 block: inactive; TRPC6 act: inactive; TRPC4 act: inactive; TRPC6 inhibitor: inactive

How did CCN1C(=NCCc2ccccn2)N[C@@H](c2cccc(F)c2)C(C(=O)OC)=C1C do in these assays?
TRPC4 PAM: inactive; TRPC4 block: inactive; TRPC6 act: inactive; TRPC4 act: inactive; TRPC6 inhibitor: inactive

Results for CC(CCc1ccco1)NC(=O)Cn1ncc2c1-c1ccccc1OC2 (centres undefined) ?
TRPC4 PAM: inactive; TRPC4 block: inactive; TRPC6 act: inactive; TRPC4 act: inactive; TRPC6 inhibitor: inactive

How did CC12CN3CC(C)(CN(C1)C3c1ccc(Cl)cc1Cl)C2O (centres undefined) do in these assays?
TRPC4 PAM: inactive; TRPC4 block: -6*; TRPC6 act: inactive; TRPC4 act: 48*; TRPC6 inhibitor: inactive

What do the screens show for `CSc1nc(C(=O)N2CCc3c([nH]c4ccccc34)C2c2ccccn2)cs1` (centres undefined)?
TRPC4 PAM: inactive; TRPC4 block: inactive; TRPC6 act: inactive; TRPC4 act: inactive; TRPC6 inhibitor: inactive

Results for Cc1ccc(C)c(Nc2ncnc(N)c2[N+](=O)[O-])c1 ?
TRPC4 PAM: inactive; TRPC4 block: inactive; TRPC6 act: inactive; TRPC4 act: inactive; TRPC6 inhibitor: inactive

How did O=[N+]([O-])c1ccc(C23CC4CC(CC(O)(C4)C2)C3)cc1 do in these assays?
TRPC4 PAM: inactive; TRPC4 block: -6*; TRPC6 act: inactive; TRPC4 act: inactive; TRPC6 inhibitor: inactive

How did c1ccc(CCNc2ncnc3sccc23)nc1 do in these assays?
TRPC4 PAM: inactive; TRPC4 block: inactive; TRPC6 act: inactive; TRPC4 act: 51*; TRPC6 inhibitor: inactive

What do the screens show for `O=C(COc1ccc(F)cc1Br)N1CCN(c2ncccn2)CC1`?
TRPC4 PAM: inactive; TRPC4 block: inactive; TRPC6 act: inactive; TRPC4 act: inactive; TRPC6 inhibitor: inactive

How did COc1cc2c(c(OC)c1OC)-c1c(cc3c(c1OC)OCO3)[C@@H](OC(C)=O)[C@H](C)[C@H](C)C2 do in these assays?
TRPC4 PAM: inactive; TRPC4 block: inactive; TRPC6 act: inactive; TRPC4 act: inactive; TRPC6 inhibitor: inactive

What do the screens show for `Cn1c(-c2c(N)n(CCCc3ccccc3)c3nc4ccccc4nc23)nc2ccccc21`?
TRPC4 PAM: inactive; TRPC4 block: inactive; TRPC6 act: inactive; TRPC4 act: inactive; TRPC6 inhibitor: inactive

Results for O=C(CCc1ccc(Oc2cc([N+](=O)[O-])cc([N+](=O)[O-])c2)cc1)N1CCCCCC1 ?
TRPC4 PAM: inactive; TRPC4 block: -6*; TRPC6 act: inactive; TRPC4 act: 75*; TRPC6 inhibitor: inactive

Assay outcomes deposited in PubChem BioAssay by Johns Hopkins Ion Channel Center.
